Species: Homo sapiens
Test: The inhibitory concentration for the inhibition of ADP-Triggered Blood Platelet Aggregation
Format: functional
Outline: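 Human citrated PRP from unmedicated healthy donors (200g, 10 min, rt spin); PPP from 1000g, 20 min. Serial dilutions in phosphate buffer pH 7.4 preincubated with PRP 30 min at rt, then ADP added. Aggregation followed 10 min at 37 °C, absorbance 595 nm every 30 s with shaking; buffer and PPP-only controls; AMP as positive control.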

SMILES	IC50 [µM]
Nc1ncnc2c1ncn2[C@@H]1O[C@H](COP(=O)(O)OCP(=O)(O)COP(=O)(O)OC[C@H]2O[C@@H](n3cnc4c(N)ncnc43)[C@H](O)[C@@H]2O)[C@@H](O)[C@H]1O	80
Nc1ncnc2c1ncn2[C@@H]1O[C@H](COP(=S)(S)OCP(=O)(O)COP(=S)(S)OC[C@H]2O[C@@H](n3cnc4c(N)ncnc43)[C@H](O)[C@@H]2O)[C@@H](O)[C@H]1O (stereo partly specified)	10
Nc1ncnc2c1ncn2[C@@H]1O[C@H](COP(O)(=S)OCP(=O)(O)COP(O)(O)=S)[C@@H](O)[C@H]1O (stereo partly specified)	13
Nc1ncnc2c1ncn2[C@@H]1O[C@H](COP(O)(=S)OC(C(=O)O)C(OP(O)(=S)OC[C@H]2O[C@@H](n3cnc4c(N)ncnc43)[C@H](O)[C@@H]2O)C(=O)O)[C@@H](O)[C@H]1O (stereo partly specified)	75
Nc1ncnc2c1ncn2[C@@H]1O[C@H](COP(O)(=S)OCC(OP(O)(O)=S)OP(O)(=S)OC[C@H]2O[C@@H](n3cnc4c(N)ncnc43)[C@H](O)[C@@H]2O)[C@@H](O)[C@H]1O (stereo partly specified)	> 160
Nc1ncnc2c1ncn2[C@@H]1O[C@H](COP(O)(=S)OCP(=O)(O)COP(O)(=S)OC[C@H]2O[C@@H](n3cnc4c(N)ncnc43)[C@H](O)[C@@H]2O)[C@@H](O)[C@H]1O (stereo partly specified)	40
